Screens: PubChem, Broad Institute
T cruzi growth-1 – T. cruzi intracellular proliferation inhibitors, primary screen, cell-based, beta-gal Tulahuen parasites, NIH3T3 host, luminescence; 77,000 tested, 5.9% active; inhibition, % at 8.34 µM; T. cruzi beta-gal in NIH3T3, GalScreen luminescence, 90 h;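 active = mean inhibition above about 93%, with at least 55% of replicates each passing it, limit read from the data, passing the limit was not always enough; inconclusive = only one of those two conditions holds; inactive = neither condition holds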
KDM4C inh – inhibitors of GASC-1 (KDM4C) histone demethylase, primary screen, biochemical, single concentration HTS; Lysine-specific demethylase 4C (Homo sapiens), Q9H3R0; GST-KDM4C 2-372, H3K9me3 peptide, LANCE TR-FRET; inhibition, % at 12.5 µM; 96,000 tested, 0.15% active;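 active = mean replicate inhibition above about 25%, with at least 55% of replicates also reaching it, limit read from the data, passing the limit was not always enough; inconclusive = only one of those two conditions met; inactive = neither condition met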
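System – N-terminal GST-fused human GASC-1 (KDM4C) fragment, residues 2-372 · Input – enzyme final amount 10 nM · Technique – LANCE TR-FRET, Eu antibody, ULight-streptavidin, EDTA, ex 340 nm, em 618/671 nm · Medium – HEPES buffer, pH 7.5, plus ascorbate · Incubation – enzyme reaction 30 min, then detection 60 min, both room temperature · Reagent – H3K9me3 peptide with Fe(II)/2OG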
IDH1 R132H inh – inhibitors of IDH1 R132H reductase, primary screen, biochemical, plate reader, single point. Isocitrate dehydrogenase [NADP] cytoplasmic (Homo sapiens), O75874. diaphorase/resazurin fluorescence, 60 min. inhibition, % at 10 µM. 70,000 tested, 0.18% active; in the data active = inhibition above about 34%; inconclusive = no clear call, values can overlap the other calls; inactive = below about 11%;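 also: 0% = DMSO and 100% = no enzyme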
Target sequence (O75874 whole entry R132H): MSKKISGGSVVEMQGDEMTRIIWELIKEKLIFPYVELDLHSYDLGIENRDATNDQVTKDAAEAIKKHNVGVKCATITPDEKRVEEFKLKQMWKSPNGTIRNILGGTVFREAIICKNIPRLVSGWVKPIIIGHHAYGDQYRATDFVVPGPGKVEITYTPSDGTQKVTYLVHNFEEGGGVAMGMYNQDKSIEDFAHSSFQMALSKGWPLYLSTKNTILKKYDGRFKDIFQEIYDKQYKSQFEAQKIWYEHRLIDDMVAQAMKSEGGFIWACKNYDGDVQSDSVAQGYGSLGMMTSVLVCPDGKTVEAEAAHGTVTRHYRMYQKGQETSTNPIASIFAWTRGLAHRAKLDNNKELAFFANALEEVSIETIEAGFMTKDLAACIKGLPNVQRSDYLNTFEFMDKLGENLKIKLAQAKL
T cruzi growth-2 – T. cruzi intracellular proliferation inhibitors, confirmation, cell-based, NIH3T3 host, beta-gal parasite, luminescence, cherry-pick | shares compounds with T cruzi growth-1 | T. cruzi beta-gal in NIH3T3, GalScreen luminescence, 90 h | inhibition, % at 8.35 µM | 5,600 tested, 72% active;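 active = mean replicate inhibition above about 95% and at least 55% of replicates individually reaching it, limit read from the data; inconclusive = only one of the two criteria is met; inactive = neither criterion is met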
T cruzi growth-3 – inhibitors of intracellular T. cruzi replication, confirmation, NIH3T3 host cells, beta-gal parasites, cherry-pick, set 2; shares compounds with T cruzi growth-1; T. cruzi beta-gal in NIH3T3, GalScreen luminescence, 90 h; inhibition, % at 2.09 µM; 5,600 tested, 21% active; AID 651740, 2012;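 active = mean inhibition above about 95%, with at least 55% of replicates also reaching it, limit read from the data; inconclusive = meets just one of the two conditions; inactive = meets neither condition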;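 also: plate controls were neutral control median for no effect and positive control median for full effect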
NIH3T3 tox – cytotoxicity in mouse NIH/3T3 fibroblasts, confirmation, cytotoxicity control for T. cruzi proliferation inhibitor project, cell-based, cherry-pick, single point; shares compounds with T cruzi growth-1; NIH/3T3 viability, CellTiter-Glo ATP luminescence, 90 h; cytotoxicity (signal decrease), % at 8.35 µM; 5,600 tested, 14% active;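 active = mean signal decrease across replicates above about 35% based on untreated-well scatter, with enough replicates individually passing, limit read from the data; inconclusive = no rule stated though some were filed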;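 also: 0% = median of neutral control wells and 100% = median of positive control wells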
NIH3T3 tox 2 – NIH/3T3 fibroblast cytotoxicity, confirmation, cytotoxicity control, cell-based, cherry-pick, single point, set 2. 5,600 tested, 56% active. inhibition, % at 24.9 µM. NIH/3T3 viability, CellTiter-Glo ATP luminescence, 90 h. AID 651744, 2012. shares compounds with T cruzi growth-1;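 active = mean loss of cell viability signal at or above a set limit, and enough replicates individually reaching it; inconclusive = meets only the mean limit or only the replicate share; inactive = meets neither condition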;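 also: 0% = median of neutral control wells and 100% = median of positive control wells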
Starred values were filed as active, the others as inactive; ? = inconclusive; . = no result given. Shown is part of a subset that was picked to be rich in hits.

SMILES	T cruzi growth-1	KDM4C inh	IDH1 R132H inh	others
O=C(c1ccc(F)cc1)N1CC[C@@H]2[C@H]1c1cc(-c3ccccc3F)ccc1N[C@@H]2CO	99.5*	0.2	.	T cruzi growth-2=95.3*;T cruzi growth-3=70.0;NIH3T3 tox=9.9;NIH3T3 tox 2=102.7*
C[C@H](CO)N1C[C@H](C)[C@H](CN(C)C(=O)C2CCCCC2)OCCCC[C@H](C)Oc2ccc(NC(=O)Nc3ccc(C(F)(F)F)cc3)cc2C1=O	99.9	0.7	.
CCCC(=O)Nc1ccc2c(c1)OC[C@@H](C)N(C(=O)CC)C[C@@H](C)[C@@H](OC)CN(C)C2=O	-36.1	-0.2	0.4
C[C@H](CO)N1C[C@H](C)[C@H](CN(C)S(C)(=O)=O)Oc2ccc(NC(=O)Nc3ccc4c(c3)OCO4)cc2CC1=O	-12.8	0.6	-0.3
CCCNC[C@H]1[C@@H](c2ccc(C3=CCCCC3)cc2)[C@@H](CO)N1C(=O)C1CCC1	.	0.3	.
N#C[C@@H]1[C@H](c2ccc(C3=CCCC3)cc2)[C@H](CO)N1C(=O)C1CC1	94.8	1.0	.
CN1CCN(C(=O)C[C@@H]2C[C@@H]3c4cc(NC(=O)Nc5ccccc5)ccc4O[C@@H]3[C@@H](CO)O2)CC1	10.3	1.6	0.2
O=C(c1ccc(F)cc1)N1CCCCN2[C@H](CO)[C@@H](c3ccc(-c4ccc(F)cc4)cc3)[C@H]2C1	111.0*	.	.	T cruzi growth-2=104.1*;T cruzi growth-3=67.9;NIH3T3 tox=36.9*;NIH3T3 tox 2=103.2*
COc1c(S(=O)(=O)NCC2CCCO2)ccc(Cl)c1Cl (centres undefined)	.	.	-0.1
CC(C)CC#Cc1cnc2c(c1)C(=O)N([C@@H](C)CO)C[C@@H](C)[C@H](CN(C)C(=O)Nc1cc(F)ccc1F)O2	115.0*	0.0	0.9	T cruzi growth-2=101.4*;T cruzi growth-3=99.7*;NIH3T3 tox=12.7;NIH3T3 tox 2=74.4*
COc1ccc(S(=O)(=O)Nc2ccc3c(c2)C(=O)N([C@H](C)CO)C[C@H](C)[C@@H](CN(C)Cc2ccc(C(=O)Nc4ccccc4N)cc2)O3)cc1	.	0.8	0.2
O=C(C[C@H]1CC[C@@H]2[C@H](COC[C@H](O)CN2CC2CC2)O1)NCc1ccc(Cl)cc1	-0.8	0.0	.
Cc1ccc(S(=O)(=O)N(C)C[C@@H]2Oc3cc(Br)ccc3S(=O)(=O)N([C@@H](C)CO)C[C@H]2C)cc1	.	-1.7	-1.8
COc1ccc(CN(C)C[C@H]2OCCCC[C@@H](C)Oc3ccc(NC(=O)C4CCCCC4)cc3C(=O)N([C@H](C)CO)C[C@H]2C)cc1	103.7*	-0.9	4.1	T cruzi growth-2=102.4*;T cruzi growth-3=60.3;NIH3T3 tox=14.8;NIH3T3 tox 2=96.1*
O=C(O)CCC(=O)Nc1ccccc1C(=O)O	.	.	-0.3
C[C@@H]1CN([C@H](C)CO)C(=O)c2ccccc2-c2ccccc2CO[C@@H]1CN(C)Cc1ccncc1	73.3	0.4	2.8
Cc1ccc(-c2ccc3c(c2)O[C@@H](CN(C)Cc2ccccn2)[C@H](C)CN([C@H](C)CO)S3(=O)=O)cc1	92.9	-0.5	.
O=C(Nc1ccc(F)cc1)N1C[C@@H]2[C@H](c3ccccc31)[C@H](CO)N2Cc1ccccc1Cl	58.3	-1.2	.
COCC(=O)N1C[C@@H](C)[C@H](OC)CN(C)C(=O)c2cc(NC(=O)Nc3ccccc3)ccc2OC[C@@H]1C	-25.8	-1.5	0.2
